Reference: ChEMBL document CHEMBL1125812, “Synthesis of two cyclopentenyl-3-deazapyrimidine carbocyclic nucleosides related to cytidine and uridine” (1991)

Legend:
Format in all cases: functional
Settings in all cases: Mus musculus
[1] = tested on: L1210; assay: Compound was evaluated for the ability to inhibit L1210 tumor cell growth a concentration of 10 uM
How it was run: (§1)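 L1210 cells seeded at 0.15 × 10^5 cells/mL in Fisher's medium with 10% heat-inactivated horse serum. Drug exposure was continuous for 48 h, and cell number was counted with a Coulter counter. Percent inhibition was calculated relative to untreated control cultures, which reached 4.5 × 10^5 cells/mL.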

[2] = tested on: L1210; assay: Compound was evaluated for the ability to inhibit L1210 tumor cell growth a concentration of 100 uM; how it was run: as §1
[3] = tested on: L1210; assay: Compound was evaluated for the ability to inhibit L1210 tumor cell growth a concentration of 1000 uM; how it was run: as §1
[4] = tested on: L1210; assay: Compound was evaluated for the ability to inhibit L1210 tumor cell growth a concentration of 1 uM; how it was run: as §1

Row | Structure (SMILES) | inhibition at 10 µM [1] | inhibition at 100 µM [2] | inhibition at 1000 µM [3] | inhibition at 1 µM [4]
1 | Nc1ccn([C@@H]2C=C(CO)[C@@H](O)[C@H]2O)c(=O)c1 | 0% | 0% | 15% | 0%
2 | O=c1cc(O)ccn1[C@@H]1C=C(CO)[C@@H](O)[C@H]1O | 45% | 66% | 75% | 8%
3 | Nc1ccn([C@@H]2C=C(CO)[C@@H](O)[C@H]2O)c(=O)n1 | 93% | 93% | – | 93%
